The values below come from ChEMBL document CHEMBL1132424, “Design, synthesis, and evaluation of a novel sequence-selective epoxide-containing DNA cross-linking agent based on the pyrrolo[2, 1-c][1,4]benzodiazepine system” (J Med Chem, 1999).

One assay deals with CH1. In words: In vitro cytotoxicity against ovarian carcinoma cell line CH1. Format: functional, cell-based, Homo sapiens. The gist of the method: (§1)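 Cells seeded and left to attach overnight, then exposed in quadruplicate wells to compound (20 mM DMSO stock diluted in growth medium) at final 100 µM to 2.5 nM for 96 h at 37 °C. Cells fixed with 10% trichloroacetic acid, stained with 0.4% sulforhodamine B, absorbance read at 540 nm. IC50 from concentration versus percent absorbance of untreated wells.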

For assay [1], the system named is A2780. In words: In vitro cytotoxicity against. ovarian carcinoma cell line A2780. The format is functional, cell-based, Homo sapiens. The gist of the method:
as §1

Assay [2] deals with A2780. The assay is described as follows: In vitro cytotoxicity against. ovarian carcinoma cell line A2780cisR (cisplatin resistant counter part of A2780). Format: functional, cell-based, Homo sapiens. The procedure, abridged:
as §1

Another assay has as its system SK-OV-3. In words: In vitro cytotoxicity against. ovarian carcinoma cell line SKOV-3. The format is functional, cell-based, Homo sapiens. The gist of the method: as §1
The subject of assay [3] is Nucleic Acid. In words: Effect on thermal denaturation temperature of CT-DNA after incubation for 4 hours with the compound. Format: functional. The conditions noted are these: Bos taurus. The gist of the method:
(§2)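 Calf thymus duplex DNA (100 µM in phosphate) with PBD at 20 µM (1:5 PBD/DNA ratio), added from concentrated MeOH solution. Buffer was 10 mM sodium phosphate, 1 mM Na2EDTA, pH 7.00. Incubated at 37 °C for the stated time, then A260 read while heating 40-98 °C at 1 °C/min. Tm taken from d(A260)/dT maxima, MeOH-corrected. ΔTm = Tm(DNA+PBD) − Tm(DNA alone). Mean of three determinations.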

Assay [4] relates to Nucleic Acid. The assay is described as follows: Effect on thermal denaturation temperature of CT-DNA after incubation for 0 hours with the compound. The format is functional. The note with it: Bos taurus. The gist of the method:
as §2

The test system of assay [5] is Nucleic Acid. The assay is described as follows: Effect on thermal denaturation temperature of CT-DNA after incubation for 18 hours with the compound. The note with it: Bos taurus. Format: functional. The gist of the method:
as §2

Assay [6] can be described thus: In vitro cytotoxicity against. ovarian carcinoma cell line CH1cisR (cisplatin resistant counter part of CH1). The format is functional, cell-based, Homo sapiens. The gist of the method:
as §1

Assay [7] concerns Nucleic Acid. In words: Effect on thermal denaturation temperature of CT-DNA after incubation for 36 hours with the compound. Format: functional. The note with it: Bos taurus. The gist of the method: as §2

pIC50: −log10 of the molar value.

Regarding `C=CCOc1cc2c(cc1OC)C(=O)N1CCC[C@H]1C=N2`, the pIC50 is 6.80 in the assay on CH1 (Homo sapiens, CH1); 5.98 in the assay with A2780 [1] (Homo sapiens, A2780); 5.78 in the assay with A2780 [2] (Homo sapiens, A2780); 5.48 in the assay with SK-OV-3 (Homo sapiens, SK-OV-3); 6.87 in assay [6] (Homo sapiens, CH1cisR). Also, the ΔTm with Nucleic Acid [3] was found to be 0.7 °C; in the assay with Nucleic Acid [4], 0.4 °C; in the assay with Nucleic Acid [5], 0.8 °C.

For the molecule CISPLATIN, the pIC50 in the assay with CH1 (ch1) is 7.54; in the assay with A2780 [1] (a2780), 6.80; in the assay on A2780 [2] (a2780), 5.21; in the assay with SK-OV-3 (sk-ov-3), 5.38; in assay [6] (ch1cisr), 6.77.

Turning to `COc1cc2c(cc1OCC1CO1)N=C[C@@H]1CCCN1C2=O` (some centres undefined), the negative-log IC50 (pIC50) was 7.23 with CH1 (Homo sapiens, CH1); 7.35 in the assay with A2780 [1] (Homo sapiens, A2780); 6.70 in the assay with A2780 [2] (Homo sapiens, A2780); 5.89 in the assay on SK-OV-3 (Homo sapiens, SK-OV-3); 7.33 in assay [6] (Homo sapiens, CH1cisR). In addition, the ΔTm in the assay with Nucleic Acid [7] was determined as 1.5 °C; with Nucleic Acid [3], 0.8 °C; in the assay with Nucleic Acid [4] it was 0.5 °C; in the assay with Nucleic Acid [5], 1.3 °C.

With `COc1cc2c(cc1OCCCOc1cc3c(cc1OC)C(=O)N1CCC[C@H]1C=N3)N=C[C@@H]1CCCN1C2=O` [DSB-120], the pIC50 with CH1 (Homo sapiens, CH1) was 7.48; with A2780 [1] (Homo sapiens, A2780) it was 8.14; in the assay with A2780 [2] (Homo sapiens, A2780), 6.68; in the assay on SK-OV-3 (Homo sapiens, SK-OV-3), 6.13; in [6] (Homo sapiens, CH1cisR), 7.66. Further, the shift in melting temperature (ΔTm) stood at 13.1 °C with Nucleic Acid [3], 10.2 °C in the assay on Nucleic Acid [4] and 15.1 °C in the assay on Nucleic Acid [5].

Regarding `COc1cc2c(cc1O)N=C[C@@H]1CCCN1C2=O`, the ΔTm with Nucleic Acid [7] is 0.7 °C; in the assay on Nucleic Acid [3] it was 0.5 °C; in the assay with Nucleic Acid [4], 0.3 °C; in the assay on Nucleic Acid [5] it was 0.7 °C.
